Data set [1] relates to Plasmodium falciparum. Nature of the data set: Antiplasmodial activity against Plasmodium falciparum 3D7 infected in human erythrocyte assessed as intraerythrocytic growth inhibition incubated for 72 hrs by DAPI-staining based imaging analysis. The class given is functional, organism-based. The note with it: 3D7, 72 h. Summed up: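 P. falciparum 3D7 cultured in RPMI1640 with hypoxanthine, HEPES, 2.5 mg/mL AlbuMAX II and 5% human serum. Sorbitol-synchronized rings exposed 72 h at 37 °C under 5% CO2/5% O2, then DAPI-stained with saponin/Triton X-100 for 8 h in the dark. High-content imaging with spot detection. Duplicate points. Reference antimalarials run in each assay.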

Data set [2] is described as follows: Intrinsic clearance in rat liver microsomes at […] by LC-MS/MS analysis. The class given is ADME, Microsome. Put shortly:
(§1)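 Liver microsomes (human, mouse or rat) at 0.4 mg/mL protein, 37 °C, with an NADPH-regenerating system. Compound at 0.25 or 0.5 μM. Acetonitrile/diazepam quench, LC-MS quantitation. CLint from the first-order degradation rate constant.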
For orientation: Liver microsomes are vesicles of endoplasmic reticulum, rich in cytochrome P450 enzymes.

Data set [3] can be described thus: Intrinsic clearance in mouse liver microsomes at […] by LC-MS/MS analysis. It counts as ADME, Microsome. Put shortly: as §1
Data set [4] can be described thus: Intrinsic clearance in human hepatocytes measured per 10^6 cells at 0.25 uM by LC-MS analysis. The class given is ADME, cell-based, Hepatocyte. The note with it: read-out: CLH. Put shortly:
(§2)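 Compound at 0.25 μM incubated with cryopreserved human or rat hepatocytes (1×10^6 cells/mL) in Krebs–Henseleit buffer at 37 °C. Quenched with acetonitrile containing diazepam. LC-MS quantitation. CLint from the first-order degradation rate constant.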

A short description of data set [5]: Intrinsic clearance in rat hepatocytes measured per 10^6 cells at 0.25 uM by LC-MS analysis. It counts as ADME, cell-based, Hepatocyte. As to conditions: read-out: CLH. Summed up:
as §2

A short description of data set [6]: Stability in human plasma assessed as compound remaining at 1000 ng/ml after 2 hrs by LC-MS analysis. The note with it: read-out: Stability. The class given is ADME, cell-free. Put shortly: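 Pooled plasma (human, 3 donors; or male Sprague Dawley rat) spiked to nominal 1000 ng/mL, with at most 0.2% DMSO and 0.4% acetonitrile final. Held at 37 °C with timed aliquots. LC-MS against matrix standards with diazepam internal standard. Percent remaining is relative to the 5 min sample.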

Data set [7] deals with T1, CYP1A2 (Homo sapiens, UniProt P05177).
T1 sequence (P05177 whole entry): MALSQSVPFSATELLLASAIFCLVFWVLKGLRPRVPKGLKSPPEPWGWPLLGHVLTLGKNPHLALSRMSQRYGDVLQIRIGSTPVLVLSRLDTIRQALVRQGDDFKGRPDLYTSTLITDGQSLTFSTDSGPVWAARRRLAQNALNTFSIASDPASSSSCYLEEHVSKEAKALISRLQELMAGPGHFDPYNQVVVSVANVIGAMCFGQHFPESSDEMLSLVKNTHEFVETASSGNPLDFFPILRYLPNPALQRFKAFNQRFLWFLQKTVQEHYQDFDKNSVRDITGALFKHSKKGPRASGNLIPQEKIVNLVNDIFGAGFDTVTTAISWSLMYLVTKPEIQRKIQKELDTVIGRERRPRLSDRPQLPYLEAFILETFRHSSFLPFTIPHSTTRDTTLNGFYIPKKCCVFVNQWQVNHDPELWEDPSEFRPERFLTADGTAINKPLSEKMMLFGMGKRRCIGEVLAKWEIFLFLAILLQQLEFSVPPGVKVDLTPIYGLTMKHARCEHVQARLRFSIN
Nature of the data set: Inhibition of CYP1A2 (unknown origin) at 10 uM by UPLC-MS analysis relative to control. The class given is ADME. Summed up:
(§3)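 Human liver microsomes, using a substrate-specific metabolite approach. Test compound at 1 and 10 μM. Reference inhibitors: furafylline (1A2), sulfaphenazole (2C9), quinidine (2D6), ketoconazole (3A4). Specific metabolites quantified by UPLC-MS. Percent inhibition relative to incubation without inhibitor.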

The target of data set [8] is CYP3A4 (Homo sapiens, UniProt P08684). Nature of the data set: Inhibition of CYP3A4 (unknown origin) at 10 uM by UPLC-MS analysis relative to control. The class given is ADME. Put shortly: as §3
Data set [9] has as its system Hepatocyte. Description: Cytotoxicity against human hepatocyte measured after 96 hrs. The class given is cell-based. The note with it: hepatocytes.
Data set [10] has as its system Plasmodium falciparum. Nature of the data set: Antiplasmodial activity against asexual blood stage Plasmodium falciparum 3D7 (MR4) infected in erythrocytes assessed as parasite reduction ratio at 10 times of IC50 concentration treated up to 120 hrs measured after 21 days of serial dilution. The class given is functional. The note with it: time hrs <=120. Put shortly:
(§4)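 Samples taken every 24 h and washed free of drug. Viable parasites counted by limiting dilution: 3-fold serial dilutions, four independent series, growth scored at 21 days and confirmed at 28 days.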

Data set [11] has as its system Plasmodium falciparum. Description: Antiplasmodial activity against asexual blood stage Plasmodium falciparum 3D7 (MR4) infected in erythrocytes assessed as parasite clearance time for 99.9% organism. The class given is functional. Put shortly: as §4
Data set [12] deals with Plasmodium falciparum. Description: Antimalarial activity against Plasmodium falciparum K1 harbouring Pf-crt, Pf-mdrl,Pf-dhfr, Pf-dhps mutated loci assessed as inhibition of parasite growth incubated for […] by [3H]hypoxanthine incorporation assay based liquid scintillation counting method. It counts as functional, organism-based. Put shortly: (§5)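 Drug-resistant laboratory P. falciparum strains were compared against the sensitive strain NF54. Growth inhibition was read by a modified [3H]hypoxanthine incorporation assay over 72 h. IC50 is the mean of two independent biological replicates. Chloroquine and artesunate served as controls.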

Data set [13] concerns Plasmodium falciparum. Nature of the data set: Antimalarial activity against Plasmodium falciparum 7G8 harbouring Pf-crt, Pf-mdrl,Pf-dhfr, Pf-dhps mutated loci assessed as inhibition of parasite growth incubated for […] by [3H]hypoxanthine incorporation assay based liquid scintillation counting method. The class given is functional, organism-based. Put shortly:
as §5

Data set [14] concerns Plasmodium falciparum. Description: Antimalarial activity against Plasmodium falciparum TM90C2b harbouring Pf-crt, Pf-mdrl,Pfd-hfr, Pf-cytbQ0 mutated loci assessed as inhibition of parasite growth incubated for […] by [3H]hypoxanthine incorporation assay based liquid scintillation counting method. The class given is functional, organism-based. Put shortly: as §5
In data set [15] the test system is Plasmodium falciparum. Nature of the data set: Antimalarial activity against Plasmodium falciparum Cam3.1 harbouring Pf-crt, Pf-mdrl,Pf-dhfr, Pf-dhps, pf-kelch13 mutated loci assessed as inhibition of parasite growth incubated for […] by [3H]hypoxanthine incorporation assay based liquid scintillation counting method. The class given is functional, organism-based. Put shortly:
as §5

The subject of data set [16] is Plasmodium falciparum. Nature of the data set: Antimalarial activity against Plasmodium falciparum Dd2 DSM265 mutant harbouring […] assessed as inhibition of parasite growth incubated for […] by [3H]hypoxanthine incorporation assay based liquid scintillation counting method. It counts as functional, organism-based. Put shortly:
(§6)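 Genetically engineered P. falciparum lines carried mutations introduced into the Dd2 wild-type strain, which was tested alongside them. Growth inhibition was read by [3H]hypoxanthine incorporation over 72 h. IC50 is the mean of two independent biological replicates. Chloroquine and artesunate served as controls.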

Data set [17] is described as follows: Ratio of drug level in whole blood to plasma in Sprague-Dawley rat by LC-MS analysis. The class given is ADME, cell-free. As to conditions: whole blood and plasma. Summed up: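 Apparent whole-blood-to-plasma partitioning measured in vitro in rat blood.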
The test system of data set [18] is Plasmodium falciparum. Nature of the data set: Antimalarial activity against Plasmodium falciparum 3D70087/N9 infected in humanized NODscidlL2Rgamma null mouse model assessed as reduction in parasitemia at 100 mg/kg, po for 4 consecutive days measured after 7 days of post infection relative to control. As to conditions: 3D70087/N9, po, 96 h, time 4 day. The class given is functional. Put shortly:
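P. falciparum humanized SCID mouse model. Monosodium tetrahydrate salt given orally at 50 or 100 mg/kg on 4 consecutive days, n = 2 mice per group. Parasitemia read at day 7 post infection versus untreated controls.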

In data set [19] the test system is Plasmodium falciparum. Description: Antimalarial activity against Plasmodium falciparum Dd2 MMV048 mutant harbouring Pf-pi4k assessed as inhibition of parasite growth incubated for […] by [3H]hypoxanthine incorporation assay based liquid scintillation counting method. It counts as functional, organism-based. Summed up: as §6
Data set [20] has as its system Plasmodium falciparum. Nature of the data set: Antimalarial activity against Plasmodium falciparum NF54 assessed as inhibition of parasite growth incubated for 72 hrs by [3H]hypoxanthine incorporation assay based liquid scintillation counting method.

Bounds are passed on as bounds.

Sequence of CYP3A4 (P08684 whole entry): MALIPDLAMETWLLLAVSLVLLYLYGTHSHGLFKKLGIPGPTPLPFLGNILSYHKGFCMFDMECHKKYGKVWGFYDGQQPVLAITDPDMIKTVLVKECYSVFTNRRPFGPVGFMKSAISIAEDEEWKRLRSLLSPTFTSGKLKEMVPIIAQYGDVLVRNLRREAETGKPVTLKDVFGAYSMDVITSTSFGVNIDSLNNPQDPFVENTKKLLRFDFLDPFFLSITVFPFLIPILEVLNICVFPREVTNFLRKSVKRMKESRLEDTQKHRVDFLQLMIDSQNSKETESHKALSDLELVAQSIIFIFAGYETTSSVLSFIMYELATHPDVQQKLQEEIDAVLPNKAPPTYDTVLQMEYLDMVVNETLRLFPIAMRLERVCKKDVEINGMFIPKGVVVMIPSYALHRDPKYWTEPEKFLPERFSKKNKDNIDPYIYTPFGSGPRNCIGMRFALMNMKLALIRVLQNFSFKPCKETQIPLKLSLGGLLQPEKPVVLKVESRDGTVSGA

One may read the IC50 as the concentration that inhibits the measured activity by half. A word on the inhibition: it is the percentage by which the read-out fell short of the control. The low end stands for a response near the control, the high end for a response far below the control. Usually inhibition in vivo stands for the percentage by which the read-out fell short of the control. In the case of `CCc1cccc(CNC(=O)c2nc3cccc(COCc4ccc(C(=O)O)cc4)c3c(=O)[nH]2)c1`, the IC50 in data set [1] worked out at 25 nM; in data set [12], 31 nM; in data set [13] it was 16 nM; in data set [14], 24 nM; in data set [15], 31 nM; in data set [16], 23 nM. Besides, the IC50 was determined as 27 nM in data set [19] and 60 nM in [20]. For the same compound, the CLH in data set [2] was 36 uL/ml.millig; in [3] it was 183 uL/ml.millig. For the same compound, the hepatocyte CLint at 0.25 µM stood at 15 µL/min/1e6 cells in [4] and 6 µL/min/1e6 cells in [5]. In data set [6], the remaining at 2 h, 1000 ng/ml amounted to 100%. For the same compound, the inhibition at 10 µM in [7] and in [8] was below 10% each time. Further, the Activity result in data set [9] was “Non-Toxic”. The Ratio in data set [10] came to 4.6. The Time in [11] stood at 32 h. In data set [17], the blood plasma ratio came to 0.62. The inhibition in vivo at 100 mg/kg in data set [18] was 89%.

The record behind these values is ChEMBL document CHEMBL4828745, “Discovery and Structure-Activity Relationships of Quinazolinone-2-carboxamide Derivatives as Novel Orally Efficacious Antimalarials” (J Med Chem, 2021).
